# Measured values from ChEMBL document CHEMBL1152649, “Synthesis, cytotoxicity and human telomerase inhibition activities of a series of 1,2-heteroannelated anthraquinones and anthra[1,2-d]imidazole-6,11-dione homologues” (2009).
# Activity calls are given as the source filed them. The rule behind the calls is not given here.
# Assays:
# [1] = Growth inhibition of human […] cells; format: functional
# Procedure, shortened: (§1)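 Assayed in the NCI 60 human cancer cell line panel under the Developmental Therapeutics Program protocol. For each line, dose–response curves were plotted against log10 drug concentration. In the one-dose screen at 10^-5 M, growth was given as percent of untreated control cells, and mean graph midpoint values were averaged.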
# T47D = assay: Growth inhibition of human T47D cells; format: functional; procedure, shortened: as §1
# [2] = Cytotoxicity against human H1299 cells at 1 uM after 48 hrs by MTT assay; format: functional; settings: NCI-H1299, 48 h
# Procedure, shortened: (§2)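 H1299 non-small cell lung cancer cells were grown in RPMI 1640 with 10% FBS, penicillin and streptomycin at 37 °C under 5% CO2. About 2 × 10³ cells per well were seeded and left 24 h. Compounds were dissolved fresh in DMSO, diluted into complete medium and applied for 48 h. MTT was then added for 4 h at 37 °C, followed by lysis buffer (20% SDS, 50% DMF) for 16 h, and absorbance was read at 550 nm.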
# MDA-MB-435 [3] = assay: Growth inhibition of human MDA-MB-435 cells; format: functional
# Procedure, shortened: (§3)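 NCI 60 cancer cell line screen run per the Developmental Therapeutics Program protocol. Dose–response curves were plotted against log10 drug concentration for each cell line within its subpanel, and mean graph midpoint values were calculated.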
# Malme-3M = assay: Growth inhibition of human MALME-3M cells; format: functional; procedure, shortened: as §3
# [4] = molecular target: Telomerase reverse transcriptase (Homo sapiens) (UniProt O14746); assay: Inhibition of TERT in human H1299 cells assessed as residual transcriptional activity at 1 uM after 24 hrs by SEAP reporter gene assay; values are per cent of control
# Sequence of Telomerase reverse transcriptase (Homo sapiens) (O14746 whole entry): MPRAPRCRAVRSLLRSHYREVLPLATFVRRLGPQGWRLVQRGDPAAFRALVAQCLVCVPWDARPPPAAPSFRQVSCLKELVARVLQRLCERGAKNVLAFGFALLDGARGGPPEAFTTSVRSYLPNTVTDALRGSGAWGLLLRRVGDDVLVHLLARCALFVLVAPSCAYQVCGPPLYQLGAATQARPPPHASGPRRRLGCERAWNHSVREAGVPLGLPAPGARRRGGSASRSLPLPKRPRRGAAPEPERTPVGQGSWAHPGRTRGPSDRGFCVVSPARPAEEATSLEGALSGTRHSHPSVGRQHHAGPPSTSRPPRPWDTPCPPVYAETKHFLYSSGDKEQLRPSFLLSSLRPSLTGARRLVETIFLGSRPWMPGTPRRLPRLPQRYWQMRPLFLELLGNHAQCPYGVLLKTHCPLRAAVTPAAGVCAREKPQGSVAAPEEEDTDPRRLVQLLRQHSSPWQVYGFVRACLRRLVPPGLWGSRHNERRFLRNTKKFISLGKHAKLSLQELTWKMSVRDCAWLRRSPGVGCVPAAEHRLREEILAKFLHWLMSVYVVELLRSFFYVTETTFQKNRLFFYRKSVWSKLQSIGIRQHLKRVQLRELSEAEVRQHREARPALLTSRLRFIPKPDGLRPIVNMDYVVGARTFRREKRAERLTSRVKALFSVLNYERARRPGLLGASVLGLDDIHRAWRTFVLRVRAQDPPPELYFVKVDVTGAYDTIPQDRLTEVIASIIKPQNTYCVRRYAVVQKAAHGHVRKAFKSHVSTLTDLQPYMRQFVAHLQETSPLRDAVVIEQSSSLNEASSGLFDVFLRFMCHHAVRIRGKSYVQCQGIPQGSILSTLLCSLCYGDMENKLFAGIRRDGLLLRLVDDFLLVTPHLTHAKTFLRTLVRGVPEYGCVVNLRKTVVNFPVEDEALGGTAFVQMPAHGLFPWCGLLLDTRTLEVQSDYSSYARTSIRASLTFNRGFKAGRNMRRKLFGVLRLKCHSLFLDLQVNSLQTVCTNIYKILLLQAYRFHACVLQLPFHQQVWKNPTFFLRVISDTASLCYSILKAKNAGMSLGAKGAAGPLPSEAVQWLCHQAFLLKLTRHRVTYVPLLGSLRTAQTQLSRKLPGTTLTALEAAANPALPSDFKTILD
# MDA-MB-231 = assay: Antiproliferative activity against human MDA-MB-231 cells assessed as cell growth at 10 uM; format: functional; settings: read-out: Activity
# Procedure, shortened: (§4)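 NCI 60 cell line panel, single-dose screen (10^-5 M) run by the developmental therapeutics program protocol. Results are given as growth percent of treated cells relative to untreated control cells for each line.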
# HL-60(TB) [5] = assay: Growth inhibition of human HL-60(TB) cells; format: functional
# Procedure, shortened: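 NCI 60-cell-line panel run under the Developmental Therapeutics Program protocol. Dose-response curves are plotted against log10 drug concentration for each cell line within its subpanel, and GI50 is read from these curves.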
# [6] = molecular target: Telomerase reverse transcriptase (Homo sapiens) (UniProt O14746); assay: Inhibition of telomerase in human H1299 cells up to 100 uM by TRAP assay; format: cell-based
# Procedure, shortened: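 PCR-based telomeric repeat amplification protocol (TRAP). The telomerase source was total lysate of H1299 lung cancer cells, with protein measured against BSA standards. Controls were extract without inhibitor and RNase A-treated extract.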
# IGROV-1 = assay: Growth inhibition of human IGROV1 cells; format: functional; procedure, shortened: as §3
# U-251 [7] = assay: Antiproliferative activity against human U251 cells assessed as cell growth at 10 uM; format: functional; settings: read-out: Activity
# Procedure, shortened: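 NCI 60 cell line panel, single dose (10^-5 M), run per the Developmental Therapeutics Program protocol (one dose mean graph). Each result is the growth percentage of treated cells relative to untreated control cells.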
# HOP-62 = assay: Growth inhibition of human HOP62 cells; format: functional; procedure, shortened: as §3
# NCI-H322M = assay: Growth inhibition of human NCI-H322M cells; format: functional; procedure, shortened: as §3
# U-251 [8] = assay: Growth inhibition of human U251 cells; format: functional; procedure, shortened: as §1
# MOLT-4 = assay: Antiproliferative activity against human MOLT4 cells assessed as cell growth at 10 uM; format: functional; settings: read-out: Activity; procedure, shortened: as §4
# SF-295 = assay: Antiproliferative activity against human SF295 cells assessed as cell growth at 10 uM; format: functional; settings: read-out: Activity; procedure, shortened: as §4
# [9] = Antiproliferative activity against human RPMI8266 cells assessed as cell growth at 10 uM; format: functional; settings: read-out: Activity; procedure, shortened: as §4
# CCRF-CEM = assay: Growth inhibition of human CCRF-CEM cells; format: functional; procedure, shortened: as §3
# OVCAR-4 = assay: Growth inhibition of human OVCAR4 cells; format: functional; procedure, shortened: as §3
# MCF7 [10] = assay: Antiproliferative activity against human MCF7 cells assessed as cell growth at 10 uM; format: functional; settings: read-out: Activity; procedure, shortened: as §4
# MDA-MB-435 [11] = assay: Antiproliferative activity against human MDA-MB-435 cells assessed as cell growth at 10 uM; format: functional; settings: read-out: Activity; procedure, shortened: as §4
# UACC-257 = assay: Growth inhibition of human UACC257 cells; format: functional; procedure, shortened: as §1
# NCI/ADR-RES = assay: Antiproliferative activity against human NCI/ADR-RES cells assessed as cell growth at 10 uM; format: functional; settings: read-out: Activity; procedure, shortened: as §4
# COLO 205 = assay: Growth inhibition of human COLO205 cells; format: functional; procedure, shortened: as §3
# SK-OV-3 = assay: Antiproliferative activity against human SKOV3 cells assessed as cell growth at 10 uM; format: functional; settings: read-out: Activity; procedure, shortened: as §4
# 786-0 = assay: Growth inhibition of human 786-0 cells; format: functional; procedure, shortened: as §3
# NCI-H522 = assay: Growth inhibition of human NCI-H522 cells; format: functional; procedure, shortened: as §3
# PC-3 = assay: Growth inhibition of human PC3 cells; format: functional; procedure, shortened: as §1
# A498 = assay: Growth inhibition of human A498 cells; format: functional; procedure, shortened: as §3
# HL-60(TB) [12] = assay: Antiproliferative activity against human HL-60(TB) cells assessed as cell growth at 10 uM; format: functional; settings: read-out: Activity
# Procedure, shortened: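 NCI Developmental Therapeutics Program 60-cell-line one-dose screen at 10^-5 M. Readout is growth percentage of treated cells relative to untreated control cells.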
# [13] = Cytotoxicity against human H1299 cells at 10 uM after 48 hrs by MTT assay; format: functional; settings: NCI-H1299, 48 h; procedure, shortened: as §2
# SK-MEL-5 = assay: Growth inhibition of human SK-MEL-5 cells; format: functional; procedure, shortened: as §1
# HCT-15 = assay: Growth inhibition of human HCT15 cells; format: functional; procedure, shortened: as §3
# [14] = Growth inhibition of human Hs 578T cells; format: functional; procedure, shortened: as §3
# MCF7 [15] = assay: Growth inhibition of human MCF7 cells; format: functional; procedure, shortened: as §3
# [16] = read-out: LC50 (the source's name)
structure (smiles),measurement,setting,value
O=C1c2ccccc2C(=O)c2c1ccc1nsnc21,GI50,[1],1.18 µM
same,TGI,[1],3.46 µM
same,CC50,[1]; [16],> 100 µM
same,GI50,T47D,1.39 µM
same,LC50,T47D,8.27 µM
same,TGI,T47D,3.39 µM
same,viability at 1 µM,[2],40%
same,GI50,MDA-MB-435 [3],1.91 µM
same,TGI,MDA-MB-435 [3],3.31 µM
same,CC50,MDA-MB-435 [3]; [16],5.76 µM
same,GI50,Malme-3M,1.66 µM
same,TGI,Malme-3M,3.15 µM
same,CC50,Malme-3M; [16],5.96 µM
same,residual activity,[4],89%
same,growth at 10 µM,MDA-MB-231,-17.3%
same,GI50,HL-60(TB) [5],0.16 µM
same,TGI,HL-60(TB) [5],0.4 µM
same,CC50,HL-60(TB) [5]; [16],0.99 µM
same,inhibition,[6],inactive
same,GI50,IGROV-1,1.36 µM
same,TGI,IGROV-1,2.94 µM
same,CC50,IGROV-1; [16],6.35 µM
same,growth at 10 µM,U-251 [7],-89.3%
same,GI50,HOP-62,1.28 µM
same,TGI,HOP-62,3.31 µM
same,CC50,HOP-62; [16],8.53 µM
same,GI50,NCI-H322M,17.4 µM
same,TGI,NCI-H322M,47.8 µM
same,CC50,NCI-H322M; [16],> 100 µM
same,GI50,U-251 [8],1.61 µM
same,TGI,U-251 [8],2.96 µM
same,CC50,U-251 [8]; [16],5.44 µM
same,growth at 10 µM,MOLT-4,-40.1%
same,growth at 10 µM,SF-295,126%
same,growth at 10 µM,[9],-28%
same,GI50,CCRF-CEM,1.08 µM
same,TGI,CCRF-CEM,4.1 µM
same,CC50,CCRF-CEM; [16],> 100 µM
same,GI50,OVCAR-4,0.65 µM
same,TGI,OVCAR-4,2.17 µM
same,CC50,OVCAR-4; [16],5.57 µM
same,growth at 10 µM,MCF7 [10],-50.7%
same,growth at 10 µM,MDA-MB-435 [11],-87.9%
same,GI50,UACC-257,1.74 µM
same,TGI,UACC-257,3.51 µM
same,CC50,UACC-257; [16],7.09 µM
same,growth at 10 µM,NCI/ADR-RES,-2.53%
same,GI50,COLO 205,13.4 µM
same,TGI,COLO 205,28.9 µM
same,CC50,COLO 205; [16],62.4 µM
same,growth at 10 µM,SK-OV-3,101%
same,GI50,786-0,6.17 µM
same,TGI,786-0,19.3 µM
same,CC50,786-0; [16],50.4 µM
same,GI50,NCI-H522,1.66 µM
same,TGI,NCI-H522,3.93 µM
same,CC50,NCI-H522; [16],9.31 µM
same,GI50,PC-3,3.23 µM
same,TGI,PC-3,> 100 µM
same,CC50,PC-3; [16],> 100 µM
same,GI50,A498,12.4 µM
same,TGI,A498,25.4 µM
same,CC50,A498; [16],52 µM
same,growth at 10 µM,HL-60(TB) [12],-21.8%
same,viability at 10 µM,[13],16%
same,GI50,SK-MEL-5,1.58 µM
same,TGI,SK-MEL-5,2.92 µM
same,CC50,SK-MEL-5; [16],5.41 µM
same,GI50,HCT-15,1.71 µM
same,TGI,HCT-15,3.72 µM
same,CC50,HCT-15; [16],8.12 µM
same,GI50,[14],1.41 µM
same,LC50,[14],56 µM
same,TGI,[14],5.02 µM
same,GI50,MCF7 [15],1.53 µM
same,TGI,MCF7 [15],3.34 µM
same,CC50,MCF7 [15]; [16],7.29 µM
